Results taken from ChEMBL document CHEMBL4390654, “Microwave-assisted solid-phase synthesis of antisense acpP peptide nucleic acid-peptide conjugates active against colistin- and tigecycline-resistant E. coli and K. pneumoniae” (Eur J Med Chem, 2019).

Tests used:
Escherichia coli [1] = assay: Antibacterial activity against multi-drug resistant Escherichia coli NMI 3548/14 assessed as reduction in microbial growth incubated for 20 hrs; type: functional; conditions: NMI 3548/14, 20 h
In short: (§1)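 Broth microdilution MIC (modified Hancock protocol) in non-binding polystyrene plates. Inoculum ~2 × 10^5 CFU/mL in Mueller-Hinton broth with Mg²⁺ and Ca²⁺ at 4 mg/L each. Compounds dissolved in water, diluted in 0.01% acetic acid/0.2% BSA (final), added as 10× stocks. Covered plates incubated 20 h at 35 °C (± 2 °C) with 220 rpm circular shaking before MIC read.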

Escherichia coli [2] = assay: Antibacterial activity against multi-drug resistant Escherichia coli NMI 3898/15 assessed as reduction in microbial growth incubated for 20 hrs; type: functional; conditions: NMI 3898/15, 20 h; in short: as §1
Klebsiella pneumoniae [3] = assay: Antibacterial activity against multi-drug resistant Klebsiella pneumoniae NMI 2697/14 assessed as reduction in microbial growth incubated for 20 hrs; type: functional; conditions: NMI 2697/14, 20 h; in short: as §1
Klebsiella pneumoniae [4] = assay: Antibacterial activity against multi-drug resistant Klebsiella pneumoniae NMI 3081/09 assessed as reduction in microbial growth incubated for 20 hrs; type: functional; conditions: NMI 3081/09, 20 h; in short: as §1
Escherichia coli [5] = assay: Antibacterial activity against Escherichia coli ATCC 25922 assessed as reduction in microbial growth incubated for 20 hrs; type: functional; conditions: ATCC 25922, 20 h; in short: as §1
Escherichia coli [6] = assay: Antibacterial activity against Escherichia coli lacking a functional SbmA assessed as reduction in microbial growth incubated for 20 hrs
In short: (§2)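 Broth microdilution MIC after a modified Hancock protocol for cationic peptides, in non-binding polystyrene plates. Inoculum ~2 × 10^5 CFU/mL in Mueller-Hinton broth with Mg²⁺ and Ca²⁺ at 4 mg/L each. Compounds dissolved in water, diluted in 0.01% acetic acid, 0.2% BSA (final), added as 10× aliquots. Covered plates incubated 20 h at 35 °C (± 2 °C) with shaking at 220 rpm. MIC read as lowest inhibiting concentration.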

Klebsiella pneumoniae [7] = assay: Antibacterial activity against Klebsiella pneumoniae ATCC 13883 assessed as reduction in microbial growth incubated for 20 hrs; type: functional; conditions: ATCC 13883, 20 h; in short: as §2
Pseudomonas aeruginosa = assay: Antibacterial activity against Pseudomonas aeruginosa PAO1 assessed as reduction in microbial growth incubated for 20 hrs; type: functional; conditions: PAO1, 20 h; in short: as §2
Acinetobacter baumannii = assay: Antibacterial activity against Acinetobacter baumannii ATCC 19606 assessed as reduction in microbial growth incubated for 20 hrs; type: functional; conditions: ATCC 19606 = CIP 70.34 = JCM 6841, 20 h; in short: as §2
Staphylococcus aureus = assay: Antibacterial activity against Staphylococcus aureus ATCC 29213 assessed as reduction in microbial growth incubated for 20 hrs; type: functional; conditions: ATCC 29213, 20 h; in short: as §2
[8] = Hemolytic activity against RBC (unknown origin) at 100 uM; type: ADME, cell-based, Erythrocyte; conditions: red blood cells (erythrocytes); read-out: Activity

Structure (SMILES)	MIC (Escherichia coli [1])	MIC (Escherichia coli [2])	MIC (Klebsiella pneumoniae [3])	MIC (Klebsiella pneumoniae [4])	MIC (Escherichia coli [5])	MIC (Escherichia coli [6])	MIC (Klebsiella pneumoniae [7])	MIC (Pseudomonas aeruginosa)	MIC (Acinetobacter baumannii)	MIC (Staphylococcus aureus)	hemolysis at 100 µM [8]
CC(C)(O/N=C(\C(=O)N[C@@H]1C(=O)N2C(C(=O)[O-])=C(C[n+]3ccccc3)CS[C@H]12)c1csc(N)n1)C(=O)O [CEFTAZIDIME]	2 µg/mL	64 µg/mL	> 32 µg/mL	64 µg/mL	–	–	–	–	–	–	–
CC[C@@H](C)[C@@H](NC(=O)[C@H]1CCCN1C(=O)[C@@H](CCCNC(=N)N)NC(=O)[C@H]1CCCN1C(=O)[C@@H](Cc1cnc[nH]1)NC(=O)[C@@H](CO)NC(=O)[C@H](NC(=O)[C@H]1CCCN1C(=O)[C@@H](CCCNC(=N)N)NC(=O)[C@H]1CCCN1C(=O)[C@@H](CO)NC(=O)[C@@H](Cc1ccc(O)cc1)NC(=O)[C@H]1CCCN1C(=O)[C@@H](CCCNC(=N)N)NC(=O)[C@H]1CCCN1C(=O)[C@@H](CCCNC(=N)N)NC(=O)CCCCCNC(=O)[C@H](N)CCCNC(=N)N)[C@H](C)O)C(=O)N[C@H](CCCNC(=N)N)C(=O)N[C@@H](C(N)=O)C(C)C	> 64 µg/mL	> 64 µg/mL	> 64 µg/mL	> 64 µg/mL	> 64 µg/mL	> 64 µg/mL	> 64 µg/mL	> 64 µg/mL	> 64 µg/mL	> 64 µg/mL	< 1%
CN(C)[C@@H]1C(O)=C(C(N)=O)C(=O)[C@@]2(O)C(O)=C3C(=O)c4c(O)cccc4[C@@](C)(O)[C@H]3C[C@@H]12 [TETRACYCLINE]	8 µg/mL	64 µg/mL	16 µg/mL	> 256 µg/mL	–	–	–	–	–	–	–
C[C@@H](O)[C@H]1C(=O)N2C(C(=O)O)=C(SCCNC=N)C[C@H]12 [IMIPENEM ANHYDROUS]	2 µg/mL	0.5 µg/mL	4 µg/mL	32 µg/mL	–	–	–	–	–	–	–
NCC[C@H](O)C(=O)N[C@@H]1C[C@H](N)[C@@H](O[C@H]2O[C@H](CN)[C@@H](O)[C@H](O)[C@H]2O)[C@H](O)[C@H]1O[C@H]1O[C@H](CO)[C@@H](O)[C@H](N)[C@H]1O [AMIKACIN]	8 µg/mL	2 µg/mL	32 µg/mL	16 µg/mL	–	–	–	–	–	–	–
C[C@H]1[C@H](NC(=O)/C(=N\OC(C)(C)C(=O)O)c2csc(N)n2)C(=O)N1S(=O)(=O)O [AZTREONAM]	> 16 µg/mL	8 µg/mL	16 µg/mL	> 256 µg/mL	–	–	–	–	–	–	–
CC1(C)S[C@@H]2[C@H](NC(=O)[C@H](N)c3ccccc3)C(=O)N2[C@H]1C(=O)O [AMPICILLIN]	> 128 µg/mL	> 256 µg/mL	> 128 µg/mL	> 256 µg/mL	–	–	–	–	–	–	–
CN(C)c1cc(NC(=O)CNC(C)(C)C)c(O)c2c1C[C@H]1C[C@H]3[C@H](N(C)C)C(O)=C(C(N)=O)C(=O)[C@@]3(O)C(O)=C1C2=O [TIGECYCLINE]	16 µg/mL	0.5 µg/mL	0.5 µg/mL	2 µg/mL	–	–	–	–	–	–	–
CO/N=C(\C(=O)N[C@@H]1C(=O)N2C(C(=O)[O-])=C(C[N+]3(C)CCCC3)CS[C@H]12)c1csc(N)n1	2 µg/mL	–	16 µg/mL	> 256 µg/mL	–	–	–	–	–	–	–
